Compound activity from PubChem BioAssay.
MT1-MMP txn act – MT1-MMP promoter transcription activation; HT1080 MT1-MMP promoter luciferase reporter, luminescence, overnight; active compounds read high; AID 750; hit rate 0.16% among 86,000; activation factor at 10 µM;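 active = activation factor of at least 2 for MT1-MMP transcription at 10 µM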
M1 antag – blocks the rat M1 muscarinic receptor response to acetylcholine; P08482; CHO-M1 cells, Fluo-4 calcium, ACh EC80 antagonist mode; active compounds read low; B-score at 10 µM; hit rate 3.4% among 64,000; AID 628;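 active = calcium fluorescence response, raw or row-and-column corrected B-score, differing from the plate sample mean either way at a set confidence level, mostly lower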
M1 ag – activates the M1 muscarinic receptor. CHO-M1 cells, Fluo-4 calcium fluorescence, agonist mode; active compounds read high. B-score at 10 µM. hit rate 3% among 64,000;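 active = fluorescence rise, raw or as B-score row- and column-corrected plate score, outside the 99.7% band of its plate's samples, either direction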
RORA act – RORA (human) activation | activation, % at 10 µM | P35398 | CHO-K1 Gal4-RORA LBD luciferase reporter, luminescence; percent increase over mock-subtracted basal signal | hit rate 1.5% among 65,000;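 active = activation above the mean of all tested compounds plus 3 SD, cut at about 49% in these data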;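 also: 0% = DMSO-treated RORA cells and 100% = added signal equal to DMSO minus mock-transfected cells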
SF1 activator – activators of human nuclear receptor SF-1; Q13285; CHO-K1 Gal4-SF-1 LBD luciferase reporter; % increase over DMSO SF-1-specific signal; activation, % at 10 µM; hit rate 1.9% among 65,000;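 active = activation above the mean activation of all tested compounds plus 3 SD, cut at about 50% in these data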
Target sequence (Q13285 whole entry, looked up, the tested form may be a part): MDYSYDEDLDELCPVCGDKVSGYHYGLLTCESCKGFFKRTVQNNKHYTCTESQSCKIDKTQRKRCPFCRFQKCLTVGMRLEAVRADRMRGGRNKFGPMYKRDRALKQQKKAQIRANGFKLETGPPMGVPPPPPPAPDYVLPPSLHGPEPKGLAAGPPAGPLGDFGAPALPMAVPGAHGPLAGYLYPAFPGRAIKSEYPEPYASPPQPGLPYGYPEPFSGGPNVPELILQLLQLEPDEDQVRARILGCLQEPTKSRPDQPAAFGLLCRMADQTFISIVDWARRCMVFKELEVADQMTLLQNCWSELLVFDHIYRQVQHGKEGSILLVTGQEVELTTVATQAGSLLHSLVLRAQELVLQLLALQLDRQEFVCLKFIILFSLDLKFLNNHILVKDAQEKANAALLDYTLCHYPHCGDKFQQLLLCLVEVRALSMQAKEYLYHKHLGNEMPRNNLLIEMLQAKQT
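Assay system: CHO-K1 cells co-transfected with Gal4 DBD–human SF-1 LBD, 5xGal4 luciferase reporter; doses: 10 µM only; incubation: 20 h compound exposure at 37 °C after 1 h cell settling; signal: luciferase light emission; evaluation: percent activation versus DMSO; repeats: one test per compound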
M1 antag conf – M1 muscarinic receptor (rat) antagonism, confirmed | shares compounds with M1 antag | CHO-M1 cells, Fluo-4 calcium, ACh EC80 antagonism; active compounds read low | calcium response (max-min fluorescence) at 10 µM | hit rate 43% among 1,700 | AID 677;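 active = calcium response below the same-plate mean of wells given acetylcholine alone at its 80%-effect dose, minus 3 SD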;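 also: raw fluorescence intensity difference in arbitrary instrument units and not normalized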
mGluR4 antag – mGluR4 (human) activity, M1 antagonist secondary assay | shares compounds with M1 antag | CHO-mGluR4 calcium flux, Fluo-4 fluorescence, glutamate EC80; active compounds read low | fluorescence response (max-min) at 10 µM | hit rate 0.9% among 1,700 | AID 678;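 active = fluorescence response below the plate's average for near-maximal glutamate wells, less 3 SD of those wells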;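 also: raw unnormalized fluorescence span taken in the window right after glutamate addition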
* hit, by the source's call; · = not tested or not shown. Sampled rows, rich in hits. Any-hit rate of the full collection: about 6.3%.

SMILES | MT1-MMP txn act | M1 antag | M1 ag | RORA act | SF1 activator | M1 antag conf | mGluR4 antag
COc1cc(C)c(N)cc1C(C)C | 1.1 | -0.0438 | 1.06 | -4.9 | -3.2 | · | ·
COCCN(C(=O)Cn1nnc2ccccc21)C(C(=O)NC1CCCC1)c1cccc(OC)c1OC (configuration not stated) | 1.1 | -3.94* | -0.324 | -15.9 | 3.0 | 600 | 217
COc1ccc2[nH]c3c(N4CC(C)OC(C)C4)ncnc3c2c1 (configuration not stated) | 1 | · | · | · | · | · | ·
CCc1cc2c(=O)c(-c3cnn(-c4ccccc4)c3)coc2c(CN2CCOCC2)c1O | 1.2 | -4.19* | 0.748 | -15.8 | -9.0 | 528 | 193
COc1ccc(C(CNC(=O)c2ccc(OCC3CCCO3)cc2)N2CCOCC2)cc1 (configuration not stated) | 1 | -0.0315 | -0.156 | -1.7 | -5.2 | · | ·
CCOC(=O)c1sc(NC(=O)CSc2nnc(-c3ccco3)n2CC)c(C(=O)OCC)c1C | 1.2 | -0.0655 | -0.507 | 0.1 | 28.2 | · | ·
CCOC(=O)c1ccc2ncc(C(=O)OCC)c(NCCCN3CCOCC3)c2c1 | 1.1 | -4.62* | 0.266 | 13.7 | 5.7 | 405* | 242
COC(=O)c1ccc(CSc2nnnn2C)o1 | 1.1 | -3.14* | -0.453 | -2.2 | -5.7 | 399* | 257
COc1cccc(-n2c(SC)nnc2-c2cnccn2)c1 | 1 | -3.01* | 0.683 | -0.7 | -7.5 | 622 | 266
Nc1nc2n(n1)C(c1ccc(F)cc1)CC(c1ccc(F)cc1)N2 (configuration not stated) | 1.1 | -0.856 | 0.0129 | -8.6 | -8.1 | · | ·
COc1ccccc1C1C(C#N)=C(N)Oc2cc(C)n(CCCn3ccnc3)c(=O)c21 (configuration not stated) | 1 | -2.58* | -0.61 | -5.2 | -27.5 | 379* | 201
CCCN1C2CCCC1CC(NC(=O)c1ccccc1F)C2 (configuration not stated) | 1 | -3.71* | -1.17 | -10.2 | -2.2 | 567 | 236
CCOC(=O)c1cnn(-c2cc(C)c3ccccc3n2)c1N | 1.6 | 0.526 | -0.314 | 15.0 | 18.3 | · | ·
COc1ccccc1CN1CCN(C(CC(C)C)c2nnnn2Cc2cccs2)CC1 (configuration not stated) | 1.1 | -2.03* | -0.143 | 4.0 | -0.6 | 558* | 210
Cc1ccc(C2CC(=O)c3cnc(N4CCN(c5ccccc5)CC4)nc3C2)cc1 (configuration not stated) | 1 | -5.81* | -1.69 | 6.3 | 5.3 | 622 | 240
CC(C)c1ccc(NC(=O)CSc2nc3c(c(=O)[nH]2)CCC3)cc1 | 1.3 | 0.0356 | -0.283 | -2.1 | -8.3 | · | ·
CNc1nc(N)c(C(=O)C(C)(C)C)s1 | 1.2 | -1.84* | 1.23 | 10.3 | 7.3 | 599 | 260
COc1ccc(CN2CCOCC2)cc1 | 1 | · | · | · | · | · | ·
CS(=O)(=O)Nc1ccccc1C(=O)Nc1cccc(Cl)c1 | · | -2.48* | 1.59 | 0.6 | -0.8 | 627 | 187
CCCn1c(SCC(=O)N2CCCC2)nc2c1c(=O)n(C)c(=O)n2C | 1.1 | -0.635 | -0.813 | -12.3 | -10.7 | · | ·
CN(C)c1ccc(C2C3=C(CCCC3=O)OC3=C2C(=O)CCC3)cc1 | 1.2 | -10.2* | -0.158 | -9.5 | 2.6 | 400* | 216
CCOC(=O)CNC(=O)CSc1nnc(-c2ccco2)n1Cc1ccco1 | 1 | -0.0836 | 0.242 | -13.3 | 9.0 | · | ·
CCN1C(=O)c2ccccc2S(=O)c2ccc(C(=O)N3CCN(C(=O)c4ccco4)CC3)cc21 (configuration not stated) | 1.1 | -1.34* | -0.0255 | -4.7 | -7.0 | 485 | 220
OCCN1CCN(Cc2cccc(Oc3ccc(Cl)cc3)c2)CC1 | 1.1 | -2.87* | -1.05 | -1.4 | -19.0 | 378* | 187
CCOc1ccc(S(=O)(=O)Nc2cc(Cl)ccc2O)cc1 | 1.1 | -3.06* | -0.0585 | 15.0 | -10.8 | 457* | 225
SMILES | MT1-MMP txn act | M1 antag | M1 ag | RORA act | SF1 activator | M1 antag conf | mGluR4 antag
c1ccc(Cc2nc3ccccc3o2)cc1 | 1.2 | · | · | · | · | · | ·
COc1ccc2nc(NC(=O)c3cnccn3)sc2c1 | 0.6 | -2.66* | -1.93 | 18.6 | -4.2 | 616 | 171
COc1cc2c(C(=O)NCCCN3CC(C)CC(C)C3)cn(CC(C)C)c(=O)c2cc1OC (configuration not stated) | 1.1 | -2.48* | -0.131 | 4.7 | 26.8 | 499* | 238
O=C(CCNS(=O)(=O)c1cccc2nonc12)NCc1cccs1 | 1 | 0.532 | -0.311 | -2.0 | 3.3 | · | ·
COCCNC(=O)C(c1ccccc1C)N(CCOC)C(=O)Cn1nnc2ccccc21 (configuration not stated) | 1 | -1.24 | 0.246 | -27.3 | -0.9 | · | ·
Cc1onc(-c2ccccc2Cl)c1C(=O)Nc1ccc(-c2nnc3n2CCCCC3)cc1 | 1.1 | -2.29* | 0.36 | -4.0 | 1.3 | 408* | 216
Cc1cc(C(=O)CSc2nnc(Nc3ccccc3)s2)c(C)n1CC1CCCO1 (configuration not stated) | 1.1 | -0.205 | -0.311 | 5.3 | 9.9 | · | ·
CC(C)Cn1c(SCC(=O)N2CCN(S(=O)(=O)c3ccccc3)CC2)nc2ccccc21 | 1.2 | -2.59* | 2.43 | 4.0 | 10.8 | 348* | 198
Cc1ccnc(NC(=O)CCc2c(C)nc3ncnn3c2C)c1 | 1.2 | 0.372 | -0.829 | 2.1 | 2.3 | · | ·
O=C(CCCOc1ccccc1)N1CCN(c2ccccc2)CC1 | 1.3 | · | · | · | · | · | ·
CN1CCN(CC#CCn2c3ccccc3c3ccccc32)CC1 | 1.3 | -13* | 1.32 | 7.8 | 6.5 | 229* | 219
N=c1c2c(-c3ccccc3)c(-c3ccccc3)n(Cc3ccco3)c2ncn1CCN1CCOCC1 | 1.1 | -7.2* | -1.12 | 30.5 | 2.7 | 360* | 252
CCOC(=O)c1cnn(-c2ncnc3sc4c(c23)CCC4)c1N | 1.3 | -2.69* | -1.71 | 5.3 | -3.7 | 617 | 204
Cc1ccc(-n2c(C)cc(C(=O)CSc3nnnn3C)c2C)cc1 | 0.8 | -1.76* | -0.193 | 47.5 | 33.3 | 574 | 222
COc1ccc(OC)c2sc(N3CCN(c4ccccc4)CC3)nc12 | 1.2 | 0.022 | -0.00523 | -1.3 | 20.1 | · | ·
CCC(O)(CCN1CCCCC1)c1ccccc1 (configuration not stated) | · | -10.7* | 0.354 | 6.6 | -11.6 | 111* | 213
CCOC(=O)c1sc(NC(=O)CSc2nncs2)c(C(=O)OCC)c1C | 1.1 | -5.03* | -0.189 | 7.2 | 0.2 | 555 | 247
Cc1cc2cc(NC(=O)c3ccco3)ccc2[nH]1 | 1 | · | · | · | · | · | ·
O=S(=O)(NCC(c1cccnc1)N1CCN(Cc2ccccc2)CC1)c1ccccc1 (configuration not stated) | 1 | -0.987 | -0.0321 | 4.2 | -3.6 | · | ·
CCOC(=O)Nc1ccc2c(c1)N(C(=O)CCN1CCOCC1)c1ccccc1S2=O (configuration not stated) | 1 | -10.5* | -0.612 | -25.1 | -12.1 | 55.1* | 240
CCCN(CCC)C(=O)c1c(C)[nH]c(C(=O)OCC)c1C | 1.1 | -1.34 | 0.0532 | 6.2 | -9.2 | · | ·
